Source: PubChem (several laboratories)
DUSP1 inh: human dual specificity phosphatase 1 inhibition | P28562 | recombinant MKP-1, OMFP hydrolysis fluorescence | inhibition, %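 (compounds tested at a single concentration somewhere between 10 and 100 µM)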 | hit rate 0.15% among 65,000;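 active means inhibition above about 50%, limit read from the data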;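 further: 0% = DMSO max control wells and 100% = wells with enzyme stopped by NaOH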
E coli RNAP: blocks E. coli RNA polymerase transcription. fluorescence transcription assay. hit rate 0.2% among 62,000. P0A8V2. AID 559. inhibition, %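 (tested at 10 µM)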; in the data active means inhibition above about 20%;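 further: 0% = enzyme without compound and 100% = no enzyme blank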
Hsp90 inh: displaces geldanamycin probe from tumor Hsp90. P07900. NCI-N417 lysate Hsp90, Cy3B-geldanamycin FP displacement. inhibition, % at 30 µM. hit rate 0.35% among 64,000. AID 429;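 active means inhibition above 50%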;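 further: 0% = tracer plus lysate wells and 100% = tracer alone without lysate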
Cdc25B inh: inhibitors of human Cdc25B phosphatase; recombinant Cdc25B, OMFP fluorescence Ex485/Em525; inhibition, %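 (compounds tested at 10 µM final in the well)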; hit rate 0.1% among 65,000; AID 368; in the data active means inhibition above about 50%
Ecoli tolC: E. coli tolC mutant growth inhibition; AID 573; hit rate 2.2% among 65,000; growth inhibition, % at 10 µM (by protocol); E. coli BW25113 tolC mutant growth, OD615;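 active means growth inhibition at or above a cutoff equal to the mean over every tested compound plus 3 SD, cut at about 60% in these data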;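 further: growth measured after 20 h incubation at 37 °C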
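Test system: tolC-deleted E. coli BW25113 | Medium: LB with kanamycin 50 µg/mL | Compound dosing: Single concentration, 10 µM final per compound | Schedule: 37 °C, 20 h exposure | Measured by: OD at 615 nm | Evaluation: Percent growth inhibition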
BAP1 block: human BAP1 deubiquitinase inhibition; Q92560; recombinant BAP1, Ub-AMC hydrolysis fluorescence kinetic; stronger effect = lower value; calls only at 20 µM; hit rate 0.48% among 72,000; AID 436;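 active means activity remaining at or below 50% of control, provided the compound also passes the data quality filters; inactive means the rest, including low values that fail the filters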;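 further: 100% = DMSO wells rate and 0% = substrate alone blank rate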
Redox H2O2 0p5DTT: generates H2O2 by redox cycling in 0.5 mM DTT; shares compounds with Cdc25B inh; hit rate 50% among 30; cell-free redox cycling H2O2 generation; EC50, µM; in the data active means EC50 below about 30 µM
Redox 1 DTT: redox cycling H2O2 generation, Cdc25B counter-screen; shares compounds with Cdc25B inh; cell-free redox cycling H2O2 generation, 1 mM DTT; EC50, µM; 30 tested, under 10 active; in the data active means EC50 below about 50 µM
Redox H2O2: redox cycling H2O2 generation, MKP probe counter-screen. shares compounds with DUSP1 inh. DTT, phenol red/HRP. EC50, µM. 60 tested, under 10 active. AID 672; call rule not given here
The depositor's hits bear a star; i = inactive; ? = inconclusive; nt = no result given. Shown are actives, neighbours in structure and some others; about 2.9% of the full set was active somewhere.

SMILES	DUSP1 inh	E coli RNAP	Hsp90 inh	Cdc25B inh	Ecoli tolC	BAP1 block	others
COc1cccc(-c2csc(N3CCN(C(=O)Nc4ccccc4OC)CC3)n2)c1	11	4	-4	-2	27	i
O=C(O)C1Nc2c(O)cccc2C2C=CCC12 (stereo not drawn)	31	14	-10	56*	-15	i	Redox H2O2 0p5DTT=>50;Redox 1 DTT=>50
CCOc1cccc(C2C(C(=O)c3ccc(C)o3)=C(O)C(=O)N2c2nccs2)c1 (stereo not drawn)	32	5	-3	-7	18	i
Cn1c(=O)c2c(nc(N3CCCCCC3)n2Cc2cccc3ccccc23)n(C)c1=O	2	5	nt	-17	74*	nt
O=C(c1cnn2c1NC(c1ccc3c(c1)OCO3)CC2C(F)(F)F)N1CCN(Cc2ccccc2)CC1 (stereo not drawn)	nt	nt	nt	nt	nt	i
CC(C)=C1C2C=CC1C1C(=O)N(c3cccc(Cl)c3)C(=O)C21 (stereo not drawn)	nt	nt	nt	nt	nt	i
CCn1cc(Br)c(C(=O)Nc2ccc(OC)cc2)n1	0	0	-7	-5	5	nt
CCCCOC(=O)Nc1cc(C(=O)OC)ccc1C(=O)OC	9	2	6	-4	67*	nt
CCOc1ccc2noc3c2c1C(=O)c1ccccc1-3	65*	nt	-3	92*	-3	i	Redox H2O2 0p5DTT=>50;Redox 1 DTT=>50;Redox H2O2=>50
O=C(NC1(O)C(=O)c2ccccc2C1=O)c1ccccc1	62*	-1	73*	96*	-18	i	Redox H2O2 0p5DTT=29*;Redox 1 DTT=>50;Redox H2O2=>50
O=C1Cc2ccccc2C(=O)N1CCc1ccccc1	10	11	-7	59*	9	i	Redox H2O2 0p5DTT=>50;Redox 1 DTT=>50
O=C(CN1CCN(S(=O)(=O)c2ccc(F)cc2)CC1)Nc1ccc(Cl)c(C(F)(F)F)c1	9	10	-1	-11	64*	i
CCOC(=O)c1c(C)oc2cc(Br)c(OC(=O)c3ccccc3)cc12	nt	nt	nt	nt	nt	i
Cc1ccc(C(=O)OCCOC(=O)c2ccc(C)cc2)cc1	nt	nt	nt	nt	nt	i
CC(C)C(=O)OCCN1C(=O)c2cccc3c(N4CCOCC4)ccc(c23)C1=O	nt	nt	nt	nt	nt	i
O=C(Nc1cc2cccc([N+](=O)[O-])c2oc1=O)c1cccc2ccccc12	nt	nt	nt	nt	nt	i
CCOC(=O)C1=CSC(=C2C(=S)C(C)(C)Nc3cc(C)ccc32)S1	nt	nt	nt	nt	nt	i
Cc1ccc2[nH]c3c(c2c1)CCc1cn[nH]c1-3	14	6	1	5	100*	i
O=c1[nH]c(Nc2ccccc2)cc2ccccc12	21	5	28	85*	15	i	Redox H2O2 0p5DTT=>50;Redox 1 DTT=>50
CCn1cc(C(=O)NCc2ccco2)c(=O)c2cc(S(=O)(=O)N3CCC(C)CC3)ccc21	?	5	-3	-5	45	i
N#Cc1c(N2CCCC2)nc(N)c2c(N)nc(N3CCCC3)cc12	76*	10	77*	101*	0	i	Redox H2O2 0p5DTT=13*;Redox 1 DTT=27*;Redox H2O2=>50
O=C(OCC#CCSc1nnc(-c2cccc3ccccc23)o1)c1cccs1	6	-6	-9	-12	25	i
CCSc1nnc2c(n1)OC(c1ccc(N(CC)CC)cc1)Nc1ccccc1-2 (stereo not drawn)	nt	nt	nt	nt	nt	i
Cc1c(-c2nc(N)nc(Nc3ccccc3)n2)oc2ccccc12	7	5	0	-7	98*	nt
O=C(OC1CCCCC1)c1ccc2c(c1)C1C=CCC1C(C(=O)O)N2 (stereo not drawn)	52*	-6	-6	63*	3	nt	Redox H2O2 0p5DTT=>50;Redox 1 DTT=>50;Redox H2O2=>50
CCOC(=O)c1ccccc1NC(=O)C(C)Oc1ccccc1 (stereo not drawn)	3	3	0	-8	69*	i
CCOc1cc(N2CCOCC2)c(OCC)cc1NC1=NCCCCC1	30	6	61*	0	-9	i
CC(=O)Nc1nc(-c2cccs2)cs1	3	1	-12	-7	1	i
COc1ccccc1S(=O)(=O)Cc1ccc(C(=O)N2CCN(c3ccccc3)CC2)o1	23	-2	-3	-4	1	i
